Source: ChEMBL document CHEMBL3393048, “Discovery of potent cytotoxic ortho-aryl chalcones as new scaffold targeting tubulin and mitosis with affinity-based fluorescence” (J Med Chem, 2014)

Legend:
MCF7 [1] = test: Drug resistance index, ratio of IC50 for doxorubicin-resistant human MCF7 cells to IC50 for human MCF7 cells; type: functional
Method in brief: (§1)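 Drug resistance index = IC50 in the resistant line / IC50 in its parental line. […] Pairs: A549/CDDP vs A549, MCF-7/DOX vs MCF-7, A2780/TAX vs A2780, HCT-8/VCT vs HCT-8.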

[2] = Antiproliferative activity against human HCT8 cells after 48 hrs by SRB method; type: functional, cell-based; conditions: HCT-8, 48 h
Method in brief: (§2)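 SRB assay. Cells in DMEM high glucose with 10% FBS were seeded at 5000/well and grown 24 h; a day-0 plate was fixed at that point. Compounds were added in triplicate for 48 h. IC50 came from nonlinear regression of dose–response curves from at least two independent experiments.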

A549 [3] = test: Induction of apoptosis in human A549 cells assessed as early apoptotic cells at 0.5 uM after 48 hrs by Annexin V-FITC/propidium iodide staining-based flow cytometry (reference value: 0.47%); type: functional
A549 [4] = test: Induction of apoptosis in human A549 cells assessed as necrotic cells at 0.5 uM after 48 hrs by Annexin V-FITC/propidium iodide staining-based flow cytometry (reference value: 0.06%); type: functional
MCF7 [5] = test: Antiproliferative activity against human MCF7 cells after 48 hrs by SRB method; type: functional, cell-based; conditions: MCF7, 48 h; method in brief: as §2
SW480 = test: Antiproliferative activity against human SW480 cells after 48 hrs by SRB method; type: functional, cell-based; conditions: SW480, 48 h; method in brief: as §2
A549 [6] = test: Induction of apoptosis in human A549 cells assessed as early apoptotic cells at 0.25 uM after 48 hrs by Annexin V-FITC/propidium iodide staining-based flow cytometry (reference value: 0.47%); type: functional
A2780 [7] = test: Drug resistance index, ratio of IC50 for taxol-resistant human A2780 cells to IC50 for human A2780 cells; type: functional; method in brief: as §1
A549 [8] = test: Induction of apoptosis in human A549 cells assessed as late apoptotic cells at 0.5 uM after 48 hrs by Annexin V-FITC/propidium iodide staining-based flow cytometry (reference value: 0.10%); type: functional
A549 [9] = test: Induction of apoptosis in human A549 cells assessed as viable cells at 0.5 uM after 48 hrs by Annexin V-FITC/propidium iodide staining-based flow cytometry (reference value: 99.37%); type: functional; conditions: A549, 48 h, read-out: Activity
MCF7 [10] = test: Antiproliferative activity against doxorubicin-resistant human MCF7 cells after 48 hrs by SRB method; type: functional, cell-based; conditions: MCF7, 48 h; method in brief: as §2
A2780 [11] = test: Antiproliferative activity against human A2780 cells after 48 hrs by SRB method; type: functional, cell-based; conditions: A2780, 48 h; method in brief: as §2
[12] = Antiproliferative activity against vincristine-resistant human HCT8 cells after 48 hrs by SRB method; type: functional, cell-based; conditions: HCT-8, 48 h
Method in brief: as §2, with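 “h. Cells were fixed with TCA at 4 °C for 1 h, stained with 0.4% SRB, and the dye was solubilized in 10 mM Tris pH 10.4. OD was read at 515 nm with day-0 OD subtracted.” for “h.”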

A549 [13] = test: Induction of apoptosis in human A549 cells assessed as total apoptotic cells at 0.25 uM after 48 hrs by Annexin V-FITC/propidium iodide staining-based flow cytometry; type: functional

IC50 (MCF7 [5]): 230 nM
IC50 (SW480): 41 nM
IC50 (MCF7 [10]): 45 nM
IC50 (A2780 [11]): 94 nM
SMILES: CN(C)c1ccc(/C=C/C(=O)c2ccccc2-c2ccc(F)cc2)cc1
Ratio IC50 (MCF7 [1]): 0.68
IC50 [2]: 130 nM
Activity (A549 [3]): 33.86%
Activity (A549 [4]): 11.95%
Activity (A549 [6]): 34.67%
Ratio IC50 (A2780 [7]): 0.52
Activity (A549 [8]): 41.85%
viability at 0.5 µM (A549 [9]): 12.3%
IC50 [12]: 96 nM
Activity (A549 [13]): 69.1%
